# Most compounds without a hit are left out; they make up all but 3.7% or so of the library.
# MPTP block – mitochondrial permeability transition pore inhibitors, primary screen, biochemical, isolated mouse mitochondria, absorbance; hit rate 1.4% among 360,000; AID 602449, 2012; inhibition, % at 10 µM; Ca2+ swelling absorbance, 30 min;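 active means inhibition of 50% or more, scaled per plate between neutral and stimulator controls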;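 further: 0% = DMSO wells given calcium and 100% = 1 mM EGTA wells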
# proCasp3 act – activators of human procaspase-3 D3A mutant, primary screen, biochemical, absorbance, PC-3 D3A mutant, single concentration; activation, % at 8.5 µM; hit rate 0.11% among 330,000; recombinant procaspase-3 D3A, Ac-DEVD-pNA absorbance 405 nm;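 active means activation above the mean of all tested compounds plus 3 SD, cut at about 21% in these data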;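 further: 0% = DMSO alone and 100% = DMSO wells spiked with extra 5 µM PC-3 D3A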
# Target sequence (P42574 whole entry D9A/D28A/D175A): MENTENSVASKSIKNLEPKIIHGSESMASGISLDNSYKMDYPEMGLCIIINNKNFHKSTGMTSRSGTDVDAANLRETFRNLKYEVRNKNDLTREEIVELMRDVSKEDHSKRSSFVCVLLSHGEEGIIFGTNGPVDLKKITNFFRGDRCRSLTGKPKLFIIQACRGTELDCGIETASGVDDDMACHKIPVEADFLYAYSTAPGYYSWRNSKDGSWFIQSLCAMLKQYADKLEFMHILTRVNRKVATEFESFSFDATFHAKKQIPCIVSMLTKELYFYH
#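 Assay system: Procaspase-3 D3A mutant, all three cleavage aspartates alanine. Buffer or medium: Zinc-free HEPES saline buffer with Triton X-100. Times: 1 h compound preincubation, 2 h substrate hydrolysis at 25 °C. Measured by: 405 nm absorbance of p-nitroaniline, reads at 0 and 120 min. Read-out basis: percent activation relative to control range. Replicates: singlicate.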
# procasp7 counter – procaspase-7 activators, primary screen, counter-screen for procaspase-3 activator project, biochemical, absorbance, HTS, human; Caspase-7 (Homo sapiens), P55210; recombinant procaspase-7, Ac-DEVD-pNA absorbance 405 nm; D23A/D198A/D206A triple mutant, cannot self-cleave; scale: DMSO 0, 5 µM enzyme 100; activation, % at 8.5 µM; hit rate 0.093% among 330,000; AID 463210, 2010;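 active means percent activation above the screen-wide mean plus 3 SD, cut at about 25% in these data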
# Target sequence (P55210 whole entry D23A/D198A/D206A): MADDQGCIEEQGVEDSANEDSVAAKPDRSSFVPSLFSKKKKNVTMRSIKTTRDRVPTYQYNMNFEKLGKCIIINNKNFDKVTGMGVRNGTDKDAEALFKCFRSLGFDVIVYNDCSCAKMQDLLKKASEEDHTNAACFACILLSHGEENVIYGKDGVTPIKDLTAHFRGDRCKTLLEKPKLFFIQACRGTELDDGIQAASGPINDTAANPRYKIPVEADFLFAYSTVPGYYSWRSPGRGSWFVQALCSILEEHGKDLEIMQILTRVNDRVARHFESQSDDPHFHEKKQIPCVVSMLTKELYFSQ
#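 Assay system – Uncleavable procaspase-7 mutant enzyme · Quantity – 2 µM procaspase-7 mutant as dispensed · Times – 1 h preincubation, 2 h reaction · Dosing – single nominal 8.5 µM compound dose, 0.8% DMSO final · Buffer or medium – Zinc-free 50 mM HEPES buffer, pH 7.4, with NaCl and Triton X-100 · Detection – Epi-absorbance of released pNA at 405 nm, two timepoints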
# GRIN3A LBD mod – binders of NR3A ligand-binding domain, primary screen, biophysical, differential scanning fluorimetry, uHTS. Glutamate receptor ionotropic, NMDA 3A (GRIN3A) ligand-binding domain. NR3A LBD differential scanning fluorimetry, Tm shift; 0% = protein alone, 100% = glycine-bound protein. Tm shift relative to glycine control, % at 25 µM. hit rate 2.5% among 340,000;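 active means melting temperature shift of at least 10% of the positive control shift, at one fixed dose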
# aDG glyco act – activators of alpha-DG glycosylation, primary screen, uHTS, Pro5-aDG cells, AlphaScreen; hit rate 0.22% among 360,000; activation, % at 10 µM; alpha-DG glycosylation AlphaScreen (IIH6); 0% Pro5, 100% B10-LARGE cell signal;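 active means activation of at least 8% versus controls, or a plate z-score of at least 8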;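 further: Pro5 are CHO cells carrying HIG-tagged alpha-DG that lacks glycosylation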
# * hit, by the source's call; x = no result shown.
SMILES,MPTP block,proCasp3 act,procasp7 counter,GRIN3A LBD mod,aDG glyco act
O=C(NCc1cccc(C(F)(F)F)c1)c1cc(Cl)ccc1Cl,12.0,-3.4,4.5,-4.9,1.6
COc1ccc(NC(=O)c2cc3ccccc3o2)cc1OC,0.8,3.3,9.6,26.2*,0.0
Cc1nn(C)c(C)c1C1C(C#N)=C(N)OC2=C1C(=O)CCC2 (configuration not stated),0.7,0.5,10.1,11.6*,0.2
COc1ccccc1NC(=O)C(C)OC(=O)CCC1CCCCC1 (configuration not stated),1.5,-7.1,1.6,10.6*,0.2
COc1cc2c(cc1OC)C(C)N(C(=O)c1c(C)noc1C)CC2 (configuration not stated),-0.6,-3.5,4.3,0.9,0.2
O=C(/C=C/c1ccccc1)Nc1cccc(C(=O)NCCCc2ccccc2)c1,0.1,x,x,27.2*,-0.1
COc1cc(/C=C2\SC(=S)N(CCCCC(=O)O)C2=O)ccc1OS(=O)(=O)c1ccc(C)cc1,-2.4,-10.6,-25.3,31.4*,6.9*
Cc1ccc(-n2nc3ccc(NC(=O)c4cccc([N+](=O)[O-])c4C)cc3n2)cc1,31.3,1.6,19.5,17.1*,0.1
CCN(CC)c1nc(Nc2ccccc2)nc(Oc2ccc(C(=O)OC)cc2)n1,0.0,4.9,2.4,14.2*,0.3
CC(C)C1C(=O)N(Cc2cn(CCC3OCCCO3)nn2)CCS(=O)(=O)N1Cc1ccc(-c2ccc(Cl)c(Cl)c2)cc1 (configuration not stated),-2.2,x,x,x,0.0
O=C(CSc1nnc(SCc2cccc3ccccc23)s1)N/N=C/c1c[nH]c2ccccc12,3.1,4.0,-7.6,22.4*,-0.1
CC(=O)c1ccccc1NC(=O)COC(=O)CN1C(=O)C2CCCCC2C1=O (configuration not stated),-1.0,-0.3,-6.0,1.8,-0.2
CCn1nc(C)c(C2C(C#N)=C(N)OC3=C2C(=O)CCC3)c1C (configuration not stated),5.1,1.8,-1.8,-2.6,-0.1
COc1cccc(-c2cc(NC=O)c3ncc(-c4ccc(C(C)=O)cc4)n3c2)c1,-0.2,x,x,x,0.0
O=C(Nc1cc([N+](=O)[O-])ccc1Cl)C(Sc1ccccc1)c1ccccc1 (configuration not stated),33.4,-1.0,8.0,-2.3,0.2
O=C(c1ccc(Cl)cc1)N1CCN(c2cccc3[nH]ccc23)CC1,1.2,-4.8,-3.5,15.4*,-0.2
COc1cccc(NC(=O)CSc2nnc(NC(=O)c3ccco3)s2)c1,-0.4,2.6,1.9,7.0,-0.2
O=C(Cn1nnc2ccccc2c1=O)NCCc1ccccc1,1.6,2.6,-11.3,18.0*,-0.2
Cc1cccc(CNC(=O)c2sc(=O)n(Cc3ccc(S(C)(=O)=O)cc3)c2C)c1,0.2,x,x,x,-0.3
COc1ccc(Nc2c(-c3cccc(OC)c3)nc3nc(C)cc(C)n23)cc1,0.4,x,x,x,-0.2
COc1ccc(/C=C/C(=O)OCc2csc(-c3ccccc3)n2)cc1OC,0.3,-3.7,7.8,17.6*,-0.3
CC(C)(C)c1ccc(OCCC(=O)OCC(=O)NC2CCS(=O)(=O)C2)cc1 (configuration not stated),-0.6,-2.9,4.3,-1.7,-0.1
Cc1nc2ccc(NC(=O)Cc3c(F)cccc3Cl)cc2s1,2.9,6.1,4.6,2.3,0.0
O=C(CN1CCN(C(=O)C2CCN(C(=O)/C=C/c3ccccc3)CC2)CC1)Nc1ccc(F)cc1,1.1,x,x,0.1,0.3
Cc1ccc(C)c(S(=O)(=O)NC(C)C(=O)Nc2ccc(-c3nc4ccccc4s3)cc2)c1 (configuration not stated),5.0,1.7,-1.9,24.8*,-0.2
SMILES,MPTP block,proCasp3 act,procasp7 counter,GRIN3A LBD mod,aDG glyco act
CCNC(=O)/C(C#N)=C/c1c(N(Cc2ccccc2)Cc2ccccc2)nc2ccccn2c1=O,-10.6,-7.3,-11.1,21.8*,-0.2
N/C(=N\OC(=O)/C=C/c1ccccc1Cl)c1ccncc1,-2.7,-3.0,11.5,11.6*,0.3
CN(c1ccccc1)S(=O)(=O)c1ccc(Cl)c(C(=O)Nc2nc3ccccc3[nH]2)c1,3.8,2.6,2.1,-17.7,0.0
O=[N+]([O-])c1ccc(/C=C/c2ccc3cccc([N+](=O)[O-])c3n2)cc1,-2.0,-4.1,-11.2,23.2*,-0.6
CN1CCN(c2ccccc2NC(=O)c2ccc(-c3ccc(Cl)c(Cl)c3)o2)CC1,1.3,3.5,12.5,-3.8,-0.2
Cc1ccc(-n2nc3ccc(N)cc3n2)cc1,1.0,-1.7,6.2,-5.2,3.6
O=C(CSc1nc2ccc(Cl)cc2[nH]1)Nc1ccc2c(c1)CCC2,34.2,-10.8,-0.8,20.7*,-0.3
Cc1nc2ccc(S(=O)(=O)Nc3ccccc3C)cc2s1,-0.4,-1.7,-1.4,8.0,0.4
COc1ccc(/C=N/NS(=O)(=O)c2ccc(C)cc2)cc1OC(=O)c1ccccc1,0.4,4.9,-1.8,10.3*,-0.1
CCOc1ccc(-n2cc(C(=O)N3CCC(C)CC3)c3cc(OC)c(OC)cc3c2=O)cc1,-4.1,-5.6,1.9,-0.7,7.5*
CCn1cc(-c2ccccc2)c(C(=O)O)c1-c1ccc(OC)cc1,-0.7,1.3,2.4,3.1,0.4
COC(=O)c1ccc(COC(=O)C(CCSC)NC(=O)COc2ccccc2)cc1 (configuration not stated),1.1,-4.6,1.4,21.8*,0.2
CC1=CC(=O)c2ccccc2C1=O,-1.1,3.8,5.2,-2.2,0.2
COc1ccc(NC(=O)COC(=O)CCCOc2ccc(Cl)cc2Cl)cc1Cl,2.7,4.0,13.8,30.9*,0.0
CC(C)(O)C#Cc1ccc(C(=O)NCc2ccccc2)s1,0.8,1.8,4.9,0.5,-0.2
COc1cccc(/C=C/C(=O)Nc2cccc(C(C)=O)c2)c1OC,-0.7,3.1,11.0,15.3*,0.5
Cc1nc(NC(=O)/C=C/c2ccccc2)sc1C(=O)Nc1ccc(Cl)cc1,-3.0,6.0,-1.5,37.6*,-0.4
CCOC(=O)C1=NOC(CNC(=O)c2c(-c3ccccc3Cl)noc2C)C1 (configuration not stated),-0.9,-2.5,9.2,13.6*,-0.1
COc1cccc(C(=O)Nc2ccc(-c3nnc(-c4ccco4)o3)cc2)c1,-13.0,-1.2,5.4,10.0*,-0.2
CCOc1ccc(-c2n[nH]c(C)c2-c2ccccc2OC)c(O)c1,2.0,-9.1,1.6,-15.5,0.2
Cc1ccnc(Nc2nc(-c3ccc(O)cc3O)cs2)c1,2.9,-8.7,-15.2,40.0*,0.1
O=C(O)c1c(C(=O)O)c(-c2ccc(Br)cc2)n2c1CSC2,4.4,-3.5,2.6,13.5*,-0.1
COc1ccc(COC(=O)N/N=C/c2cccs2)cc1,0.4,5.3,6.8,31.9*,-0.1

# Screening data: PubChem BioAssay, several laboratories
